Data taken from ChEMBL document CHEMBL1132730, “Design, synthesis, and discovery of 3-piperazinyl-3,4-dihydro-2(1H)-quinolinone derivatives: a novel series of mixed dopamine D2/D4 receptor antagonists” (Bioorg Med Chem Lett, 2000).

biological target: T1, D(2) dopamine receptor (Homo sapiens, UniProt P14416); test: Binding affinity at human Dopamine receptor D2 by [3H]- YM 09151 displacement; Not active.
In short: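 Competitive radioligand displacement on cloned human D2 receptor, with [3H]YM 09151 as the displaced ligand.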

T1 sequence (P14416 whole entry): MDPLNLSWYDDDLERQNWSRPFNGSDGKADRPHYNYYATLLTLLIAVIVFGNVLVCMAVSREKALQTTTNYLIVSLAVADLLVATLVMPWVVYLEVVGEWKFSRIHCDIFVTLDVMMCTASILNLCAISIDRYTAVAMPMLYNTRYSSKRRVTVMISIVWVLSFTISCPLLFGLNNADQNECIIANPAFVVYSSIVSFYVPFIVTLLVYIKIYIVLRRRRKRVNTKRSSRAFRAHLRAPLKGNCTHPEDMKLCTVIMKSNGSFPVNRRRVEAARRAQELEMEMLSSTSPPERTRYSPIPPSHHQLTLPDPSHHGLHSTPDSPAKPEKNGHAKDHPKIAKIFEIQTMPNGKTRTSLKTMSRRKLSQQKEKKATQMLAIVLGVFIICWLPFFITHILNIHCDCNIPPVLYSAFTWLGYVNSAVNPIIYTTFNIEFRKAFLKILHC

Row | SMILES | Ki
1 | CCOC(=O)C1(N2CCN(Cc3ccc(Cl)cc3)CC2)Cc2ccccc2NC1=O (stereo unspecified) | Not Active
2 | CCOC(=O)C(Cc1ccccc1[N+](=O)[O-])(C(=O)OCC)N1CCN(Cc2ccc(Cl)cc2)CC1 | Not Active
3 | CCOC(=O)C(C(=O)OCC)N1CCN(Cc2ccc(Cl)cc2)CC1 | Not Active
4 | CCOC(=O)C(Cc1ccccc1N)(C(=O)OCC)N1CCN(Cc2ccc(Cl)cc2)CC1 | Not Active
5 | Fc1ccc(OC[C@@H]2CC[C@H]3CN(c4ncc(F)cn4)CCN3C2)cc1 | Not Active
6 | O=C1Nc2ccccc2CCC1I (stereo unspecified) | Not Active
7 | Clc1ccc(CN2CCNCC2)cc1 | Not Active
8 | O=C1Nc2ccccc2C1Cl (stereo unspecified) | Not Active
9 | Cc1cnc(N2CCN(Cc3c[nH]c(-c4ccccc4)n3)CC2)nc1 | Not Active
10 | Clc1ccc(N2CCN(Cc3c[nH]c4ncccc34)CC2)cc1 [L-745870] | Not Active
11 | NS(=O)(=O)c1ccc(N2CCN(CC[C@@H]3OCCc4ccccc43)CC2)cc1 [SONEPIPRAZOLE] | Not Active

biological target: T2, Alpha adrenergic receptor 1A and 1B (Rattus norvegicus, UniProt P15823+P43140); test: Binding affinity at Alpha-1 adrenergic receptor in rat brain homogenates by [3H]- prazosin displacement.; assay type: tissue-based
T2 sequence (P15823 whole entry): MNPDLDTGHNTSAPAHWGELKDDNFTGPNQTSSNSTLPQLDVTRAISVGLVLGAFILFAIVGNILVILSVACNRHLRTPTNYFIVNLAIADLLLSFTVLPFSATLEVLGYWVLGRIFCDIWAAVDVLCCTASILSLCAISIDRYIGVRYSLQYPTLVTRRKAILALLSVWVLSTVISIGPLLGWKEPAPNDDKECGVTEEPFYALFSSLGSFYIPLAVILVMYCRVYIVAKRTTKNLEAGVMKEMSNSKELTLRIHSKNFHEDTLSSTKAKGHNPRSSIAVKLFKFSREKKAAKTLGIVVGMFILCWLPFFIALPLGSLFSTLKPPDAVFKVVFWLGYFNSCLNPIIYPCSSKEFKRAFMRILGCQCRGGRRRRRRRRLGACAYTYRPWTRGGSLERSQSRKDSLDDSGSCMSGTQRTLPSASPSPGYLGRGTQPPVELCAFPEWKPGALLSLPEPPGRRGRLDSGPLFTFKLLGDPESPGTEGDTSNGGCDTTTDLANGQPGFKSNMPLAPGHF
T2 sequence (P43140 whole entry): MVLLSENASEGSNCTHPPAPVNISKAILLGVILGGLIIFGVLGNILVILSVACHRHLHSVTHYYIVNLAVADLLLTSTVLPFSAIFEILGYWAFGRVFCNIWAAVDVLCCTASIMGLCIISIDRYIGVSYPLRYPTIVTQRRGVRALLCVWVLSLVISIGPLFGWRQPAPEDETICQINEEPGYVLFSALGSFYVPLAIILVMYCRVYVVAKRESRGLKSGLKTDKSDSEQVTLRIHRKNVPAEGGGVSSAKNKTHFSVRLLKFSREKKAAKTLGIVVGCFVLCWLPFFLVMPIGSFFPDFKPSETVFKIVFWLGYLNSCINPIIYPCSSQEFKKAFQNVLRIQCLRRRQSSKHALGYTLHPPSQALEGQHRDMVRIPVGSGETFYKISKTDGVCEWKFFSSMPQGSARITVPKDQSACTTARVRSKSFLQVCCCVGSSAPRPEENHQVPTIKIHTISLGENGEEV

Row | SMILES | Ki
12 | Clc1ccc(N2CCN(C[C@H]3C[C@@H]3c3ccccc3)CC2)c(Cl)c1 | 322 nM
13 | CCN1C(=O)C(N2CCN(Cc3ccc(C)cc3)CC2)CCc2ccccc21 (stereo unspecified) | 815 nM
14 | Cc1ccc(CN2CCN(C3(C)C(=O)N(C)c4ccccc43)CC2)cc1 (stereo unspecified) | > 10000 nM
15 | CN(C(=O)CN1CCN(Cc2ccc(Cl)cc2)CC1)c1ccccc1 | > 10000 nM
16 | CCN1C(=O)C(CC)(N2CCN(Cc3ccc(Cl)cc3)CC2)c2ccccc21 (stereo unspecified) | > 10000 nM
17 | CCN1C(=O)C(CC)(N2CCN(Cc3ccc(C)cc3)CC2)c2ccccc21 (stereo unspecified) | > 10000 nM
18 | Cc1ccc(CN2CCN(C3CCc4ccccc4N(C)C3=O)CC2)cc1 (stereo unspecified) | 2038 nM
19 | CN1C(=O)C(N2CCN(Cc3ccc(Cl)cc3)CC2)Cc2ccccc21 (stereo unspecified) | 2003 nM
20 | O=C1Nc2ccccc2C1N1CCN(Cc2ccc(Cl)cc2)CC1 (stereo unspecified) | > 10000 nM
21 | CN1C(=O)C(N2CCN(Cc3ccc(Cl)cc3)CC2)CCc2ccccc21 (stereo unspecified) | 2878 nM
22 | Cc1ccc(CN2CCN(C3CCc4ccccc4NC3=O)CC2)cc1 (stereo unspecified) | 3120 nM
23 | O=C1Nc2ccccc2CCC1N1CCN(Cc2ccc(Cl)cc2)CC1 (stereo unspecified) | 9591 nM
24 | O=C1Nc2ccccc2CC1N1CCN(Cc2ccc(Cl)cc2)CC1 (stereo unspecified) | 2003 nM
25 | CCN1C(=O)C(N2CCN(Cc3ccc(Cl)cc3)CC2)CCc2ccccc21 (stereo unspecified) | 2678 nM
26 | CN1C(=O)C(C)(N2CCN(Cc3ccc(Cl)cc3)CC2)c2ccccc21 (stereo unspecified) | > 10000 nM
27 | Cc1ccc(CN2CCN(C3C(=O)Nc4ccccc43)CC2)cc1 (stereo unspecified) | > 10000 nM
28 | CCN1C(=O)C(N2CCN(Cc3ccc(Cl)cc3)CC2)Cc2ccccc21 (stereo unspecified) | 1265 nM

biological target: T3, D(4) dopamine receptor (Homo sapiens, UniProt P21917); test: Binding affinity at human Dopamine receptor D4 by [3H]- YM 09151 displacement.
T3 sequence (P21917 whole entry): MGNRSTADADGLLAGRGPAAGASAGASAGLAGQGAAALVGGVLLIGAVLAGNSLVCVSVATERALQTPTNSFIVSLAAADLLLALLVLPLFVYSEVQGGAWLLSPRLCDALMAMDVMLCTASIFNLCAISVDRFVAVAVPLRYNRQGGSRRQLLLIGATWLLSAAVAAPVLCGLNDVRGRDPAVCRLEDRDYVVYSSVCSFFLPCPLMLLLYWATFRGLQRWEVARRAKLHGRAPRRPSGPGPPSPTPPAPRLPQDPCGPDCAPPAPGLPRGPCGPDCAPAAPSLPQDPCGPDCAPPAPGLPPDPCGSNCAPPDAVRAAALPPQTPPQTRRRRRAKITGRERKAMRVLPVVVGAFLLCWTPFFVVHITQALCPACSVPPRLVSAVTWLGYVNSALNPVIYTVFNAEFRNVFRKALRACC

Row | SMILES | Ki
29 | CCN1C(=O)C(N2CCN(Cc3ccc(C)cc3)CC2)CCc2ccccc21 (stereo unspecified) | 2960 nM
30 | Cc1ccc(CN2CCN(C3(C)C(=O)N(C)c4ccccc43)CC2)cc1 (stereo unspecified) | > 1000 nM
31 | CN(C(=O)CN1CCN(Cc2ccc(Cl)cc2)CC1)c1ccccc1 | 59 nM
32 | CCN1C(=O)C(CC)(N2CCN(Cc3ccc(Cl)cc3)CC2)c2ccccc21 (stereo unspecified) | 7020 nM
33 | CCN1C(=O)C(CC)(N2CCN(Cc3ccc(C)cc3)CC2)c2ccccc21 (stereo unspecified) | > 1000 nM
34 | Cc1ccc(CN2CCN(C3CCc4ccccc4N(C)C3=O)CC2)cc1 (stereo unspecified) | 4380 nM
35 | CN1C(=O)C(N2CCN(Cc3ccc(Cl)cc3)CC2)Cc2ccccc21 (stereo unspecified) | 4 nM
36 | O=C1Nc2ccccc2C1N1CCN(Cc2ccc(Cl)cc2)CC1 (stereo unspecified) | > 1000 nM
37 | CN1C(=O)C(N2CCN(Cc3ccc(Cl)cc3)CC2)CCc2ccccc21 (stereo unspecified) | 2470 nM
38 | Cc1ccc(CN2CCN(C3CCc4ccccc4NC3=O)CC2)cc1 (stereo unspecified) | > 1000 nM
39 | O=C1Nc2ccccc2CCC1N1CCN(Cc2ccc(Cl)cc2)CC1 (stereo unspecified) | > 1000 nM
40 | O=C1Nc2ccccc2CC1N1CCN(Cc2ccc(Cl)cc2)CC1 (stereo unspecified) | 100 nM
41 | CCN1C(=O)C(N2CCN(Cc3ccc(Cl)cc3)CC2)CCc2ccccc21 (stereo unspecified) | 1510 nM
42 | CN1C(=O)C(C)(N2CCN(Cc3ccc(Cl)cc3)CC2)c2ccccc21 (stereo unspecified) | > 1000 nM
43 | Cc1ccc(CN2CCN(C3C(=O)Nc4ccccc43)CC2)cc1 (stereo unspecified) | > 1000 nM
44 | CCN1C(=O)C(N2CCN(Cc3ccc(Cl)cc3)CC2)Cc2ccccc21 (stereo unspecified) | 4 nM

biological target: T3, D(4) dopamine receptor; test: Binding affinity at human Dopamine receptor D4 by [3H]- YM 09151 displacement; Not active.

Row | SMILES | Ki
45 | CCOC(=O)C1(N2CCN(Cc3ccc(Cl)cc3)CC2)Cc2ccccc2NC1=O (stereo unspecified) | Not Active
46 | CCOC(=O)C(Cc1ccccc1[N+](=O)[O-])(C(=O)OCC)N1CCN(Cc2ccc(Cl)cc2)CC1 | Not Active
47 | CCOC(=O)C(C(=O)OCC)N1CCN(Cc2ccc(Cl)cc2)CC1 | Not Active
48 | CCOC(=O)C(Cc1ccccc1N)(C(=O)OCC)N1CCN(Cc2ccc(Cl)cc2)CC1 | Not Active
49 | Fc1ccc(OC[C@@H]2CC[C@H]3CN(c4ncc(F)cn4)CCN3C2)cc1 | Not Active
50 | O=C1Nc2ccccc2CCC1I (stereo unspecified) | Not Active
51 | Clc1ccc(CN2CCNCC2)cc1 | Not Active
52 | O=C1Nc2ccccc2C1Cl (stereo unspecified) | Not Active
53 | Cc1cnc(N2CCN(Cc3c[nH]c(-c4ccccc4)n3)CC2)nc1 | Not Active
54 | Clc1ccc(N2CCN(Cc3c[nH]c4ncccc34)CC2)cc1 [L-745870] | Not Active
55 | NS(=O)(=O)c1ccc(N2CCN(CC[C@@H]3OCCc4ccccc43)CC2)cc1 [SONEPIPRAZOLE] | Not Active

biological target: T1, D(2) dopamine receptor

Row | SMILES | Ki
56 | CCN1C(=O)C(N2CCN(Cc3ccc(C)cc3)CC2)CCc2ccccc21 (stereo unspecified) | > 1000 nM
57 | Cc1ccc(CN2CCN(C3(C)C(=O)N(C)c4ccccc43)CC2)cc1 (stereo unspecified) | > 1000 nM
58 | CN(C(=O)CN1CCN(Cc2ccc(Cl)cc2)CC1)c1ccccc1 | > 1000 nM
59 | CCN1C(=O)C(CC)(N2CCN(Cc3ccc(Cl)cc3)CC2)c2ccccc21 (stereo unspecified) | > 1000 nM
60 | CCN1C(=O)C(CC)(N2CCN(Cc3ccc(C)cc3)CC2)c2ccccc21 (stereo unspecified) | > 1000 nM
61 | Cc1ccc(CN2CCN(C3CCc4ccccc4N(C)C3=O)CC2)cc1 (stereo unspecified) | > 1000 nM
62 | CN1C(=O)C(N2CCN(Cc3ccc(Cl)cc3)CC2)Cc2ccccc21 (stereo unspecified) | 133 nM
63 | O=C1Nc2ccccc2C1N1CCN(Cc2ccc(Cl)cc2)CC1 (stereo unspecified) | > 1000 nM
64 | CN1C(=O)C(N2CCN(Cc3ccc(Cl)cc3)CC2)CCc2ccccc21 (stereo unspecified) | 7370 nM
65 | Cc1ccc(CN2CCN(C3CCc4ccccc4NC3=O)CC2)cc1 (stereo unspecified) | > 1000 nM
66 | O=C1Nc2ccccc2CCC1N1CCN(Cc2ccc(Cl)cc2)CC1 (stereo unspecified) | > 1000 nM
67 | O=C1Nc2ccccc2CC1N1CCN(Cc2ccc(Cl)cc2)CC1 (stereo unspecified) | 1370 nM
68 | CCN1C(=O)C(N2CCN(Cc3ccc(Cl)cc3)CC2)CCc2ccccc21 (stereo unspecified) | > 1000 nM
69 | CN1C(=O)C(C)(N2CCN(Cc3ccc(Cl)cc3)CC2)c2ccccc21 (stereo unspecified) | > 1000 nM
70 | Cc1ccc(CN2CCN(C3C(=O)Nc4ccccc43)CC2)cc1 (stereo unspecified) | > 1000 nM
71 | CCN1C(=O)C(N2CCN(Cc3ccc(Cl)cc3)CC2)Cc2ccccc21 (stereo unspecified) | 21 nM
